ChEMBL document CHEMBL3244090, “Combined high oxytocic with negligible antidiuretic and pressor activities in multisubstituted oxytocins” (J Med Chem, 1977)
*1 amine or outer side, *2 acyl side, *3 side chain or, on linkers, in order; H or OH if unused. Where a SMILES comes first, the peptide text is derived from it. Bridges are numbered along the chain shown (N, C = ends). X1 = O=C([C@H](O)CS[*:2])[*:1]

Tests used:
[1] = Oxytocic potency in rat uterus; type: functional
Procedure, shortened: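 Isolated uterine horns from rats in natural estrus. The standard was given repeatedly until reproducible values were obtained. After the preparation was exposed to an analogue, several further doses of standard were needed before the standard's potency became consistent between analogue injections.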

[2] = Ratio of oxytocic potency to antidiuretic activity in rat; design: species or system Urine
[3] = species: Rattus norvegicus; experiment: Vasopressor activity in rat; type: ADME, organism-based; conditions: in vivo
Procedure, shortened: (§1)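 Pressor and antidiuretic assays run in anesthetized male rats.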

[4] = test system: Gallus gallus; experiment: Vasodepressor activity in conscious chicken; type: ADME, organism-based; conditions: in vivo
Procedure, shortened: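 Vasodepressor assay run in conscious chickens.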

[5] = test system: Rattus norvegicus; experiment: Antidiuretic activity in iv dosed rat; type: ADME, organism-based, Urine; conditions: in vivo; procedure, shortened: as §1

Row | SMILES | Activity [3] [U/mg] | Activity [4] [U/mg] | Activity [5] [U/mg] | Activity [1] [U/mg] | Ratio [2]
1 | CC[C@H](C)[C@@H]1NC(=O)[C@H](Cc2ccc(O)cc2)NC(=O)[C@@H](N)CSSC[C@@H](C(=O)NCC(=O)N[C@@H](CC(C)C)C(=O)NCC(N)=O)NC(=O)[C@H](CC(N)=O)NC(=O)[C@H](CCC(N)=O)NC1=O (H-CYIQNCGLG-NH2; disulfide 1-6) | 0.3 | 224 | 0.01 | 65 | 6500
2 | CC[C@H](C)[C@@H]1NC(=O)[C@H](Cc2ccc(O)cc2)NC(=O)[C@H](O)CSSC[C@@H](C(=O)NCC(=O)N[C@@H](CC(C)C)C(=O)NCC(N)=O)NC(=O)[C@H](CC(N)=O)NC(=O)[C@H]([C@@H](C)O)NC1=O (YITNCGLG-NH2; linker N-5 via X1) |  | 50 | 0.048 | 337 | 7000
3 | CC[C@H](C)[C@@H]1NC(=O)[C@H](Cc2ccc(O)cc2)NC(=O)[C@@H](N)CSSC[C@@H](C(=O)NCC(=O)N[C@@H](CC(C)C)C(=O)NCC(N)=O)NC(=O)[C@H](CC(N)=O)NC(=O)[C@H]([C@@H](C)O)NC1=O (H-CYITNCGLG-NH2; disulfide 1-6) |  | 8.6 | 0.001 | 175 | 135000

More lines, main results first:

Row | Activity [3] [U/mg] | Activity [4] [U/mg] | Activity [5] [U/mg] | SMILES | Activity [1] [U/mg] | Ratio [2]
4 | 3.1 | 507 | 2.7 | CC[C@H](C)[C@@H]1NC(=O)[C@H](Cc2ccc(O)cc2)NC(=O)[C@@H](N)CSSC[C@@H](C(=O)N2CCC[C@H]2C(=O)N[C@@H](CC(C)C)C(=O)NCC(N)=O)NC(=O)[C@H](CC(N)=O)NC(=O)[C@H](CCC(N)=O)NC1=O [OXYTOCIN] | 546 | 200
5 | 0.43 | 1480 | 1.8 | CC[C@H](C)[C@@H]1NC(=O)[C@H](Cc2ccc(O)cc2)NC(=O)[C@@H](N)CSSC[C@@H](C(=O)N2CCC[C@H]2C(=O)N[C@@H](CC(C)C)C(=O)NCC(N)=O)NC(=O)[C@H](CC(N)=O)NC(=O)[C@H]([C@@H](C)O)NC1=O (H-CYITNCPLG-NH2; disulfide 1-6) | 923 | 500
6 | 14.7 | 1778 | 16.6 | CC[C@H](C)[C@@H]1NC(=O)[C@H](Cc2ccc(O)cc2)NC(=O)[C@H](O)CSSC[C@@H](C(=O)N2CCC[C@H]2C(=O)N[C@@H](CC(C)C)C(=O)NCC(N)=O)NC(=O)[C@H](CC(N)=O)NC(=O)[C@H](CCC(N)=O)NC1=O (YIQNCPLG-NH2; linker N-5 via X1) | 1275 | 40
